Series [1] relates to Rattus norvegicus. The experiment in a line: Increase in cholesterol level in Wistar rat liver at 98 umol/kg/day administered through diet for 4 days. The class given is ADME, organism-based. The following applies: in vivo, po, 96 h.
For series [2], the system named is Rattus norvegicus. The experiment in a line: Hypolipidemic activity in Wistar rat assessed as reduction in plasma triglyceride level at 445 umol/kg/day administered through diet. The class given is functional.
Series [3] relates to Rattus norvegicus. The experiment in a line: Hypolipidemic activity in Wistar rat assessed as reduction in plasma cholesterol level at 445 umol/kg/day administered through diet. The class given is functional. A digest of the protocol:
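Young male Wistar rats (170-190 g initial weight) in groups of six, fed test compound admixed to Purina Lab Chow ad libitum. Actual daily dose derived from recorded food intake and body weight. Cardiac puncture blood taken at end of treatment; plasma cholesterol determined by automated method. Percent reduction from concurrently run untreated controls, significance by Student's t test.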

Series [4] deals with Rattus norvegicus. In words: Hypolipidemic activity in Wistar rat assessed as reduction in plasma triglyceride level at 201 umol/kg/day administered through diet for 4 days. Type of series: functional. The conditions noted are these: 96 h. A digest of the protocol:
(§1)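 Young male Wistar rats, 170-190 g initial weight, six per group, fed drug mixed thoroughly into Purina Lab Chow ad libitum for the stated days; daily dose calculated from food consumption and body weight. Bled by cardiac puncture at end; plasma cholesterol and triglycerides by automated procedures, expressed as percent reduction versus simultaneous untreated controls; Student's t test.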

Series [5] relates to Rattus norvegicus. In words: Increase in liver weight in Wistar rat at 445 umol/kg/day administered through diet. The class given is ADME, organism-based. The following applies: in vivo, po.
Series [6] relates to Rattus norvegicus. The experiment in a line: Hypolipidemic activity in Wistar rat assessed as reduction in plasma cholesterol level at 98 umol/kg/day administered through diet for 4 days. The class given is functional. The conditions noted are these: 96 h. A digest of the protocol:
as §1

Series [7] deals with Rattus norvegicus. The experiment in a line: Increase in cholesterol level in Wistar rat liver at 201 umol/kg/day administered through diet for 4 days. Type of series: ADME, organism-based. The following applies: in vivo, po, 96 h.
Series [8] deals with Rattus norvegicus. The experiment in a line: Increase in liver weight in Wistar rat at 201 umol/kg/day administered through diet for 4 days. The class given is ADME, organism-based. The conditions noted are these: in vivo, po, 96 h.
Series [9] has as its system Rattus norvegicus. The experiment in a line: Increase in liver weight in Wistar rat at 98 umol/kg/day administered through diet for 4 days. The class given is ADME, organism-based. The conditions noted are these: in vivo, po, 96 h.
Series [10] relates to Rattus norvegicus. In words: Hypolipidemic activity in Wistar rat assessed as reduction in plasma triglyceride level at 98 umol/kg/day administered through diet for 4 days. Type of series: functional. The conditions noted are these: 96 h.
For series [11], the system named is Rattus norvegicus. The experiment in a line: Hypolipidemic activity in Wistar rat assessed as reduction in plasma cholesterol level at 201 umol/kg/day administered through diet for 4 days. The following applies: 96 h. The class given is functional. A digest of the protocol: (§2)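 Young male Wistar rats, 170-190 g at start, in groups of six, given compound mixed into Purina Lab Chow ad libitum for 4 or 10 days as stated. Daily dose was calculated from food consumption and body weight. Plasma was taken by cardiac puncture at the end and cholesterol measured by automated procedure. Results are % reduction versus a concurrent untreated control group, with Student's t test.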

Series [12] deals with Rattus norvegicus. In words: Increase in cholesterol level in Wistar rat liver at 445 umol/kg/day administered through diet. The class given is ADME, organism-based. The following applies: in vivo, po.
The test system of series [13] is Rattus norvegicus. In words: Increase in liver weight in Wistar rat at 461 umol/kg/day administered through diet for 4 days. Type of series: ADME, organism-based. The conditions noted are these: in vivo, po, 96 h.
Series [14] deals with Rattus norvegicus. In words: Hypolipidemic activity in Wistar rat assessed as reduction in plasma triglyceride level at 392 umol/kg/day administered through diet for 10 days. The class given is functional. The conditions noted are these: 240 h. In short, it runs like this: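 Young male Wistar rats (170-190 g initial weight), groups of six, fed test compound mixed into Purina Lab Chow ad libitum; daily dose calculated from food consumption and body weight. Bled by cardiac puncture at end of treatment; plasma triglycerides measured by automated procedure. Results given as percent reduction versus a simultaneous untreated control group, with significance by Student's t test.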

Series [15] relates to Rattus norvegicus. In words: Increase in cholesterol level in Wistar rat liver at 439 umol/kg/day administered through diet for 10 days. Type of series: ADME, organism-based. The conditions noted are these: in vivo, po, 240 h.
Series [16] has as its system Rattus norvegicus. The experiment in a line: Increase in cholesterol level in Wistar rat liver at 392 umol/kg/day administered through diet for 10 days. Type of series: ADME, organism-based. The conditions noted are these: in vivo, po, 240 h.
Series [17] deals with Rattus norvegicus. The experiment in a line: Increase in cholesterol level in Wistar rat liver at 461 umol/kg/day administered through diet for 4 days. The class given is ADME, organism-based. The following applies: in vivo, po, 96 h.
Series [18] has as its system Rattus norvegicus. The experiment in a line: Increase in liver weight in Wistar rat at 439 umol/kg/day administered through diet for 10 days. The class given is ADME, organism-based. The following applies: in vivo, po, 240 h. A digest of the protocol:
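Male Wistar rats (170-190 g initial), groups of six, dosed via diet ad libitum for 4 or 10 days, daily dose from food consumption. Liver wet weight measured, expressed as g/100 g final body weight, compared with untreated controls run simultaneously.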

In series [19] the test system is Rattus norvegicus. The experiment in a line: Hypolipidemic activity in Wistar rat assessed as reduction in plasma triglyceride level at 439 umol/kg/day administered through diet for 10 days. The class given is functional. The following applies: 240 h. A digest of the protocol: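 Young male Wistar rats (initial weight 170-190 g), groups of six, fed compound mixed into Purina Lab Chow ad libitum for 4 or 10 days; daily dose calculated from food consumption and body weight. Bled by cardiac puncture; plasma cholesterol and triglycerides by automated procedures; percent reduction versus simultaneous untreated controls, Student's t test.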

Series [20] has as its system Rattus norvegicus. In words: Increase in liver weight in Wistar rat at 392 umol/kg/day administered through diet for 10 days. The class given is ADME, organism-based. The following applies: in vivo, po, 240 h.
Series [21] has as its system Rattus norvegicus. The experiment in a line: Hypolipidemic activity in Wistar rat assessed as reduction in plasma triglyceride level at 461 umol/kg/day administered through diet for 4 days. Type of series: functional. The conditions noted are these: 96 h.
For series [22], the system named is Rattus norvegicus. The experiment in a line: Hypolipidemic activity in Wistar rat assessed as reduction in plasma cholesterol level at 392 umol/kg/day administered through diet for 10 days. The class given is functional. The following applies: 240 h. In short, it runs like this: as §2
The test system of series [23] is Rattus norvegicus. In words: Hypolipidemic activity in Wistar rat assessed as reduction in plasma cholesterol level at 461 umol/kg/day administered through diet for 4 days. The class given is functional. The following applies: 96 h. A digest of the protocol:
(§3)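 Young male Wistar rats, 170-190 g initial weight, groups of six, given compound mixed thoroughly into Purina Lab Chow ad libitum for 4 or 10 days as stated. Daily dose calculated from food consumption and body weight. Bled by cardiac puncture at end of treatment; plasma cholesterol measured by automated procedure. Expressed as percent reduction versus simultaneous untreated control group; Student's t test.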

Series [24] deals with Rattus norvegicus. The experiment in a line: Hypolipidemic activity in Wistar rat assessed as reduction in plasma cholesterol level at 439 umol/kg/day administered through diet for 10 days. The class given is functional. The following applies: 240 h. A digest of the protocol: as §3
Series [25] has as its system Rattus norvegicus. In words: Increase in cholesterol level in Wistar rat liver at 362 umol/kg/day administered through diet for 4 days. The following applies: in vivo, po, 96 h. The class given is ADME, organism-based.
In series [26] the test system is Rattus norvegicus. The experiment in a line: Increase in liver weight in Wistar rat at 362 umol/kg/day administered through diet for 4 days. Type of series: ADME, organism-based. The conditions noted are these: in vivo, po, 96 h.
The subject of series [27] is Rattus norvegicus. The experiment in a line: Hypolipidemic activity in Wistar rat assessed as reduction in plasma cholesterol level at 540 umol/kg/day administered through diet for 4 days. Type of series: functional. The conditions noted are these: 96 h. In short, it runs like this:
as §3

Series [28] relates to Rattus norvegicus. In words: Increase in cholesterol level in Wistar rat liver at 540 umol/kg/day administered through diet for 4 days. The class given is ADME, organism-based. The following applies: in vivo, po, 96 h.
The test system of series [29] is Rattus norvegicus. The experiment in a line: Hypolipidemic activity in Wistar rat assessed as reduction in plasma triglyceride level at 540 umol/kg/day administered through diet for 4 days. Type of series: functional. The conditions noted are these: 96 h.
Series [30] concerns Rattus norvegicus. In words: Increase in liver weight in Wistar rat at 540 umol/kg/day administered through diet for 4 days. Type of series: ADME, organism-based. The following applies: in vivo, po, 96 h.
Series [31] deals with Rattus norvegicus. In words: Increase in liver weight in Wistar rat at 533 umol/kg/day administered through diet for 4 days. The conditions noted are these: in vivo, po, 96 h. Type of series: ADME, organism-based.
Series [32] deals with Rattus norvegicus. The experiment in a line: Hypolipidemic activity in Wistar rat assessed as reduction in plasma cholesterol level at 533 umol/kg/day administered through diet for 4 days. The class given is functional. The following applies: 96 h. In short, it runs like this:
as §3

Series [33] concerns Rattus norvegicus. In words: Hypolipidemic activity in Wistar rat assessed as reduction in plasma triglyceride level at 533 umol/kg/day administered through diet for 4 days. The following applies: 96 h. Type of series: functional.
Series [34] concerns Rattus norvegicus. In words: Increase in cholesterol level in Wistar rat liver at 533 umol/kg/day administered through diet for 4 days. The conditions noted are these: in vivo, po, 96 h. Type of series: ADME, organism-based.

Take `CCCCCCCCCCCCCCOc1ccc(C(=O)OC)cc1`: the Activity in series [1] amounted to 0%; in series [5], 7%; in series [7] it was 12%; in series [8], 0%; in series [9] it was 0%; in series [12], 12%. For the same compound, the inhibition in vivo at 445 µmol/kg in series [2] was found to be 49%; in series [3] it was 6%. Also, the figures for the inhibition in vivo at 201 µmol/kg in series [4] and in series [11] were 70% and 23%, respectively. Moreover, the inhibition in vivo at 98 µmol/kg in [6] was found to be 27%; in series [10], 72%.
`CCCCCCCCCCCCCCOc1ccc(C(=O)OCC)cc1`: the Activity came out at 16% in series [13]; 3% in series [15]; 0% in [16]; 20% in series [17]; 10% in series [18]; 2% in [20]. Further, the inhibition in vivo at 392 µmol/kg in series [14] worked out at 61%; in series [22], 33%. The results for the inhibition in vivo at 439 µmol/kg in series [19] and in series [24] were 54% and 24%, respectively. For the same compound, the inhibition in vivo at 461 µmol/kg in series [21] was 42%; in [23], 23%.
For the compound `CCCCCCCCCCCCCCCCCCCCOc1ccc(C(=O)OC)cc1`, the Activity in series [25] came to 0%; in series [26], 4%.
Consider `CCCCCCCCCCOc1ccc(C(=O)O)o1`, for which the inhibition in vivo at 540 µmol/kg in series [27] worked out at 5%; in [29] it was 46%. For the same compound, the Activity is 17% in series [28] and 1% in [30].
On to `CCCCCCCCCCCCOc1ccc(C(=O)O)o1`, for which the Activity in series [31] turned out to be 22%; in series [34], 0%. The inhibition in vivo at 533 µmol/kg in series [32] amounted to 38%; in series [33] it was 79%.

Broadly, the inhibition in vivo is the percentage by which the read-out fell short of the control.
